Source: ChEMBL document CHEMBL4376884, “Toward a Rational Design of Polyamine-Based Zinc-Chelating Agents for Cancer Therapies” (J Med Chem, 2020)
Activity calls are given as the source filed them. The calls are words filed in the database; no cut-off is given here.

Experiments:
[1] = test system: JeKo-1; assay: Antiproliferative activity against human JeKo1 cells assessed as reduction in cell viability at 10 uM incubated for 48 hrs by cell titer-glo assay; type: functional, cell-based
Procedure, shortened: (§1)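 Cells plated and treated 24 h later with 10 µM compound for 48 h; viable cells quantified by CellTiter-Glo ATP luminescence. Expressed as percentage of viable cells relative to untreated; mean ± SD of three independent experiments, each in triplicate.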

[2] = test system: LN-229; assay: Antiproliferative activity against human LN229 cells assessed as reduction in cell viability at 10 uM incubated for 48 hrs by cell titer-glo assay; type: functional, cell-based; procedure, shortened: as §1
[3] = organism: Homo sapiens; assay: Antiproliferative activity against human JMV2 cells assessed as reduction in cell viability at 10 uM incubated for 48 hrs by cell titer-glo assay; type: functional, cell-based; procedure, shortened: as §1
[4] = test system: PC-3; assay: Antiproliferative activity against human PC3 cells assessed as reduction in cell viability at 10 uM incubated for 48 hrs by cell titer-glo assay; type: functional, cell-based; procedure, shortened: as §1
[5] = test system: SW480; assay: Antiproliferative activity against human SW480 cells assessed as reduction in cell viability at 10 uM incubated for 48 hrs by cell titer-glo assay; type: functional, cell-based; procedure, shortened: as §1
[6] = test system: PC-3; assay: Induction of cell morphological changes in human PC3 cells assessed as loss of cell adherence at 10 uM incubated for 24 to 48 hrs by phase contrast microscopy; type: functional, cell-based
Procedure, shortened: (§2)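 LN229 and PC3 cells exposed to 10 µM compound for the indicated time-points, then imaged live by phase-contrast microscopy for morphology.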

[7] = test system: PC-3; assay: Induction of cell morphological changes in human PC3 cells assessed as cell rounding at 10 uM incubated for 24 to 48 hrs by phase contrast microscopy; type: functional, cell-based; procedure, shortened: as §2
[8] = test system: PC-3; assay: Induction of cell morphological changes in human PC3 cells assessed as cell shrinkage at 10 uM incubated for 24 to 48 hrs by phase contrast microscopy; type: functional, cell-based; procedure, shortened: as §2
[9] = test system: Granta-519; assay: Antiproliferative activity against human GRANTA-519 cells assessed as reduction in cell viability incubated for 48 hrs by cell titer-glo assay; type: functional, cell-based; settings: Granta-519, 48 h
Procedure, shortened: (§3)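 Dose-response: cells plated, treated 24 h later for 48 h, then ATP measured by CellTiter-Glo luminescence. IC50 given as mean ± SD from three independent experiments, each in triplicate. Fibroblasts came from individuals. Cells were kept in RPMI or DMEM with 10% heat-inactivated FBS and penicillin/streptomycin at 37 °C, 5% CO2.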

[10] = test system: Z-138; assay: Antiproliferative activity against human Z138 cells assessed as reduction in cell viability incubated for 48 hrs by cell titer-glo assay; type: functional, cell-based; settings: Z-138, 48 h; procedure, shortened: as §3
[11] = test system: PC-3; assay: Antiproliferative activity against human PC3 cells assessed as reduction in cell viability incubated for 48 hrs by cell titer-glo assay; type: functional, cell-based; settings: PC-3, 48 h; procedure, shortened: as §3
[12] = test system: Jurkat; assay: Cell cycle arrest in human Jurkat cells assessed as increase in cell accumulation at G0/G1 phase at 10 uM incubated for 24 hrs by propidium iodide staining based flow cytometry analysis; type: functional
[13] = test system: U-87 MG; assay: Cell cycle arrest in human U87MG cells assessed as increase in cell accumulation at G0/G1 phase at 10 uM incubated for 24 hrs by propidium iodide staining based flow cytometry analysis; type: functional; settings: U-87MG ATCC
[14] = test system: U-87 MG; assay: Cell cycle arrest in human U87MG cells assessed as decrease in cell accumulation at G2 phase at 10 uM incubated for 24 hrs by propidium iodide staining based flow cytometry analysis; type: functional; settings: U-87MG ATCC
[15] = test system: LN-229; assay: Cell cycle arrest in human LN229 cells assessed as cell accumulation at G1 phase at 10 uM incubated for 24 hrs by propidium iodide staining based flow cytometry analysis relative to control; type: functional
[16] = test system: PC-3; assay: Cell cycle arrest in human PC3 cells assessed as cell accumulation at G2/M phase at 10 uM incubated for 24 hrs by propidium iodide staining based flow cytometry analysis relative to control; type: functional
[17] = test system: PC-3; assay: Cell cycle arrest in human PC3 cells assessed as cell accumulation at G2/M phase at 10 uM incubated for 48 hrs by propidium iodide staining based flow cytometry analysis relative to control; type: functional
[18] = test system: LN-229; assay: Induction of cellular senescence in human LN229 cells assessed as flattened cells at 10 uM incubated for 24 hrs by phase contrast microscopy; type: functional, cell-based
Procedure, shortened: (§4)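 LN229 and PC3 cells, 12×10^4 per well in 6-well plates, treated with 10 µM compound for 24 h. Senescence-associated β-gal staining: fixed in 2% formaldehyde/0.2% glutaraldehyde for 10 min at RT, stained with 1 mg/mL X-gal at 37 °C for 24 h without CO2. Blue cells counted in at least 10 fields at 10x and given as percent of total; four independent experiments. Morphology viewed by phase contrast at ×100.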

[19] = test system: LN-229; assay: Induction of cellular senescence in human LN229 cells assessed as larger volume of cell at 10 uM incubated for 24 hrs by phase contrast microscopy; type: functional, cell-based; procedure, shortened: as §4
[20] = test system: LN-229; assay: Induction of cellular senescence in human LN229 cells assessed as increase in nuclear size at 10 uM incubated for 24 hrs by phase contrast microscopy; type: functional, cell-based; procedure, shortened: as §4
[21] = test system: PC-3; assay: Induction of cellular senescence in human PC3 cells assessed as wider cells at 10 uM incubated for 24 hrs by phase contrast microscopy; type: functional, cell-based; procedure, shortened: as §4
[22] = test system: PC-3; assay: Induction of apoptosis in human PC3 cells assessed as late apoptotic cells at 10 uM incubated for 24 hrs by annexin V-FITC and propidium iodide staining based flow cytometry analysis (reference value: 0.52 %); type: functional
[23] = test system: PC-3; assay: Induction of apoptosis in human PC3 cells assessed as necrotic cells at 10 uM incubated for 72 hrs by annexin V-FITC and propidium iodide staining based flow cytometry analysis (reference value: 0.30 %); type: functional
[24] = test system: DNA; assay: Induction of DNA damage in human Z138 cells assessed as gammaH2AX phosphorylation at Ser139 residue at 10 uM incubated for 4 hrs by Flow cytometry analysis; type: cell-based
Procedure, shortened: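 Z-138 and LN229 cells treated 4 h with 10 µM compound or 1 µM doxorubicin. Fixed in 3.7% formaldehyde on ice, permeabilized with 0.2% Triton X, stained with rabbit anti-pS139 H2A.X (1:400) and Alexa 555 secondary, then analysed by flow cytometry. Fold γH2AX fluorescence versus untreated; mean ± SD of three experiments.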

[25] = test system: LN-229; assay: Inhibition of colony formation in human LN229 cells at 10 uM incubated for 4 hrs by crystal violet staining based colony counting method; type: functional, cell-based
Procedure, shortened: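 LN229 and PC3 cells treated for 4 h with compound (10 µM) or with etoposide (30 µM positive control), washed, trypsinized and replated at 3000 cells per 60-mm plate. Colonies grown 7–10 days, fixed and stained with 0.5% crystal violet in 70% ethanol, and counted. Reported as percent of control; four independent experiments, each in duplicate.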

[26] = test system: PC-3; assay: Antiproliferative activity against human PC3 cells assessed as reduction in cell viability at 10 uM incubated for 48 hrs in presence of Cu2+ ion by MTT assay; type: functional, cell-based
Procedure, shortened: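 LN229 and PC3 cells plated, then 24 h later given 10 µM compound with or without 15 µM ZnCl2, CuCl2, FeCl2 or FeCl3 for 48 h. Medium replaced, MTT (12 mM solution) added for 4 h, formazan dissolved in DMSO, absorbance read at 540 nm. Percent viable versus untreated; mean ± SD of three experiments in triplicate.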

[27] = Metal chelating activity assessed as Zn2+-compound complex formation at physiological pH 7.4 by quantum mechanical studies
Procedure, shortened: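 Zn2+ complexes modelled by DFT, B3LYP, gas phase. Basis set def2-SV(P), with MDF10 Stuttgart-Dresden effective core potential for Zn and Grimme dispersion correction. Vibrational frequencies and zero-point correction computed for each minimum.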

| SMILES | Activity [1] | Activity [2] | Activity [3] | Activity [4] | Activity [5] | Activity [6] | Activity [7] | Activity [8] | IC50 [9] [µM] | IC50 [10] [µM] | IC50 [11] [µM] | Activity [12] | Activity [13] | Activity [14] | Activity [15] [%] | Activity [16] [%] | Activity [17] [%] | Activity [18] | Activity [19] | Activity [20] | other results |
| --- | --- | --- | --- | --- | --- | --- | --- | --- | --- | --- | --- | --- | --- | --- | --- | --- | --- | --- | --- | --- | --- |
| c1ccc(CNCCN(CCNCc2ccccn2)Cc2ccc3ccccc3c2)nc1 | Active | Active | Active | Active | Active | Active | Active | Active | 4.34 | 3.07 | 11 | Active | Active | Active | 63.1 | 17.2 | 14.1 | Active | Active | Active | Activity [21]: Active; Activity [22]: 2.17%; Activity [23]: 2.32%; Activity [24]: inactive; inhibition [25]: inactive; Activity [26]: inactive; Activity [27]: > 99% |
| CN(CCNCc1ccccn1)CCNCc1ccccn1 | Active | Active | Active | Active | Active | Active | Active | Active | 2.09 | 4.85 | 11.2 | Active | Active | Active | 62.1 | 19.7 | 16 | Active | Active | Active | Activity [21]: Active; Activity [22]: 2.13%; Activity [23]: 3.5%; Activity [24]: inactive; inhibition [25]: inactive; Activity [26]: inactive; Activity [27]: > 99% |
